Reference: ChEMBL document CHEMBL3425440, “ent-Kaurane Diterpenoids from Chinese Liverworts and Their Antitumor Activities through Michael Addition As Detected in Situ by a Fluorescence Probe” (J Med Chem, 2015)

How the values were obtained:
[1] = test system: LoVo; experiment: Cytotoxicity against human LoVo cells assessed as cell viability after 24 hrs by MTT assay; format: functional, cell-based
Method in brief: (§1)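 Cells grown to about 50−70% confluence at 37 °C, 5% CO2, then exposed to compounds 24 h (DMSO vehicle control, cisplatin positive control). MTT (5 mg/mL stock) added for 4 h, formazan dissolved in DMSO, absorbance read at 570 nm. IC50 derived from percent viability; at least three independent experiments, mean ± SD.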

[2] = test system: MDA-MB-231; experiment: Cytotoxicity against human MDA-MB-231 cells assessed as cell viability after 24 hrs by MTT assay; format: functional, cell-based; details: MDA-MB-231, 24 h; method in brief: as §1
[3] = Cytotoxicity against human PC3 cells assessed as cell viability after 24 hrs by MTT assay; format: functional, cell-based; details: PC-3, 24 h; method in brief: as §1
[4] = Cytotoxicity against human SH-SY5Y cells assessed as cell viability after 24 hrs by MTT assay; format: functional, cell-based; method in brief: as §1
[5] = Cytotoxicity against human SKOV3 cells assessed as cell viability after 24 hrs by MTT assay; format: functional, cell-based; details: SK-OV-3, 24 h; method in brief: as §1
[6] = test system: NCI-H1299; experiment: Cytotoxicity against human NCI-H1299 cells assessed as cell viability after 24 hrs by MTT assay; format: functional, cell-based; details: NCI-H1299, 24 h; method in brief: as §1
[7] = Cytotoxicity against human RWPE1 cells assessed as cell viability after 24 hrs by MTT assay; format: cell-based; details: RWPE-1, 24 h; method in brief: as §1
[8] = test system: LNCaP; experiment: Cytotoxicity against human LNCAP cells assessed as cell viability after 24 hrs by MTT assay; format: functional, cell-based; method in brief: as §1
[9] = Cytotoxicity against human HL60 cells assessed as cell viability after 24 hrs by MTT assay; format: functional, cell-based; details: HL-60, 24 h; method in brief: as §1
[10] = test system: K562; experiment: Cytotoxicity against human K562 cells assessed as cell viability after 24 hrs by MTT assay; format: functional, cell-based; details: K562, 24 h; method in brief: as §1
[11] = Cytotoxicity against human A172 cells assessed as cell viability after 24 hrs by MTT assay; format: functional, cell-based; details: A 172, 24 h; method in brief: as §1
[12] = test system: DU-145; experiment: Cytotoxicity against human DU145 cells assessed as cell viability after 24 hrs by MTT assay; format: functional, cell-based; details: DU-145, 24 h; method in brief: as §1
[13] = Cytotoxicity against human T24 cells assessed as cell viability after 24 hrs by MTT assay; format: functional, cell-based; details: T-24, 24 h; method in brief: as §1
[14] = Cytotoxicity against human Saos2 cells assessed as cell viability after 24 hrs by MTT assay; format: functional, cell-based; details: SAOS-2, 24 h; method in brief: as §1

Measured: IC50

C=C1[C@@H]2CC[C@H]3[C@]4(C)CCCC(C)(C)[C@H]4CC[C@]3(C2)[C@@H]1O
> 50 µM: all assays above

C=C1[C@@H]2CC[C@H]3[C@]4(C)CCCC(C)(C)[C@H]4C[C@@H](O)[C@]3(C2)[C@H]1O
> 50 µM: all assays above

C=C1[C@@H]2CC[C@]3(O)[C@@](CC[C@@H]4C(C)(C)CCC[C@]43C)(C2)[C@@H]1O
> 50 µM: all assays above

C[C@H]1C(=O)[C@@]23CC[C@@H]4C(C)(C)CCC[C@@]4(C)C2=CC[C@]1(O)C3
> 50 µM: all assays above
